The term MIC denotes the least concentration at which growth counts as inhibited. Read a low MIC as a more susceptible organism. A word on the IC50: it is the concentration that gives 50% inhibition.

Structures are written as SMILES. ≈ marks a conversion by molar mass, not a printed value.

Assay [1] is described as follows: Selectivity ratio of IC50 for human CRL7065 to MIC for Staphylococcus aureus ATCC 25923. The format is functional.
A further assay relates to Staphylococcus aureus. The experiment in a line: Antibacterial activity against Staphylococcus aureus ATCC 25923 after 20 hrs by doubling dilution method. The conditions noted are these: ATCC 25923, 20 h. The format is functional. The method, boiled down:
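Broth doubling-dilution in 96-well format: overnight nutrient-broth cultures (37 °C) adjusted to about 10^5 cells/mL; compound stocks in EtOH diluted 2-fold across wells in culture suspension. After 20 h at 37 °C in moist atmosphere, thiazolyl blue tetrazolium added, 4 h further incubation; living bacteria seen as violet turbid wells; MIC read as lowest inhibitory concentration.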

The test system of a further assay is MT4. The experiment in a line: Cytotoxicity against human MT4 cells after 96 hrs. The format is functional, cell-based. Particulars: MT4, 96 h.
The next assay concerns DU-145. The experiment in a line: Cytotoxicity against human DU145 cells after 96 hrs. The assay is classed as functional, cell-based. The conditions noted are these: DU-145, 96 h.
In a further assay the test system is HepG2. The experiment in a line: Cytotoxicity against human HepG2 cells after 96 hrs. Particulars: HepG2, 96 h. The format is functional, cell-based.

Consider `CC(C)C(=O)c1c(O)c([C@H](C2=C(O)C(C)(C)C(=O)C(C)(C)C2=O)C(C)C)c2c3c1OC(C)(C)C[C@H]3[C@H]1C(C)(C)C(=O)C(C)(C)[C@@]1(O)O2` (relative stereo), for which the Ratio in assay [1] was determined as 35. Moreover, the MIC in the assay with Staphylococcus aureus is 0.38 µM (≈ 0.248 µg/mL). Besides, the IC50 in the assay with MT4 turned out to be 2.1 µM; with DU-145, 3 µM; with HepG2, 4 µM.

In turn, `C=C1CC[C@]2(C)OC3=C(C(=O)C(C)(C)C(=O)C3(C)C)[C@@H](C(C)C)[C@@H]2[C@H]1C1CCCC1(C)C` (relative stereo) showed an MIC in the assay on Staphylococcus aureus of more than 560 µM. In the assay with MT4, this compound came in with an IC50 of more than 100 µM.

Compound `CC(C)[C@@H]1C[C@@]2(CC[C@]3(C(C)C)C[C@H]23)OC2=C1C(=O)C(C)(C)C(=O)C2(C)C` (relative stereo) showed an MIC in the assay with Staphylococcus aureus of more than 560 µM. Moreover, the IC50 in the assay with MT4 came out at 41.4 µM.

Turning to `CC[C@@]1(O)C(=O)OCc2c1cc1n(c2=O)Cc2cc3ccccc3nc2-1` [CAMPTOTHECIN], the IC50 in the assay with DU-145 amounted to 0.015 µM; in the assay on HepG2 it was 0.02 µM.

For `O=C(N[C@H](CO)[C@H](O)c1ccc([N+](=O)[O-])cc1)C(Cl)Cl` [CHLORAMPHENICOL], in the assay on Staphylococcus aureus, it took 4 µM (≈ 1.29 µg/mL) to inhibit growth (MIC).

Turning to `COc1cc([C@@H]2c3cc4c(cc3[C@@H](O[C@@H]3O[C@@H]5CO[C@@H](C)O[C@H]5[C@H](O)[C@H]3O)[C@H]3COC(=O)[C@H]23)OCO4)cc(OC)c1O` [ETOPOSIDE], the IC50 in the assay on MT4 turned out to be 0.09 µM; with DU-145, 3 µM; in the assay on HepG2, 4 µM.

Compound `CC(C)C(=O)c1c(O)c([C@H](C2=C(O)C(C)(C)C(=O)C(C)(C)C2=O)C(C)C)c(O)c([C@H](C2=C(O)C(C)(C)C(=O)C(C)(C)C2=O)C(C)C)c1O` [MYRTUCOMMULONE A] came in with a minimal inhibitory concentration (MIC) against Staphylococcus aureus of 2.2 µM (≈ 1.47 µg/mL). In addition, the half-maximal inhibitory concentration (IC50) worked out at 4.7 µM in the assay with MT4, 5 µM with DU-145 and 6 µM with HepG2.
